ChEMBL document CHEMBL4706639, “Discovery of Novel Azetidine Amides as Potent Small-Molecule STAT3 Inhibitors” (J Med Chem, 2021)
One block for each compound: values may come before it. The source made the active and inactive calls. The calls are words filed in the database; no cut-off is given here.

Experiments:
MDA-MB-231 [1] = assay: Antiproliferative activity against human MDA-MB-231 cells assessed as reduction in cell viability incubated for 72 hrs by CyQuant assay; type: functional, cell-based; conditions: MDA-MB-231, 72 h
[2] = Inhibition of oligonucleotide [32P]-labelled 5'-AGATTTCTAGGAATTCAA probe binding to STAT5 homodimer in mouse NIH3T3 nuclear extract preincubated for 30 mins followed by MGFe probe addition by EMSA analysis
[3] = target: Signal transducer and activator of transcription 3 (Homo sapiens) (UniProt P40763); assay: Inhibition of oligonucleotide [32P]-labelled 5'-AGCITCATTTCCCGTAAATCCCTA hSIE probe binding to STAT3 in human MDA-MB-468 cell nuclear extract at 0.5 to 5 uM incubated for 3 hrs by EMSA analysis; conditions: dose 0.5-5 µM
Sequence of Signal transducer and activator of transcription 3 (Homo sapiens) (P40763 whole entry): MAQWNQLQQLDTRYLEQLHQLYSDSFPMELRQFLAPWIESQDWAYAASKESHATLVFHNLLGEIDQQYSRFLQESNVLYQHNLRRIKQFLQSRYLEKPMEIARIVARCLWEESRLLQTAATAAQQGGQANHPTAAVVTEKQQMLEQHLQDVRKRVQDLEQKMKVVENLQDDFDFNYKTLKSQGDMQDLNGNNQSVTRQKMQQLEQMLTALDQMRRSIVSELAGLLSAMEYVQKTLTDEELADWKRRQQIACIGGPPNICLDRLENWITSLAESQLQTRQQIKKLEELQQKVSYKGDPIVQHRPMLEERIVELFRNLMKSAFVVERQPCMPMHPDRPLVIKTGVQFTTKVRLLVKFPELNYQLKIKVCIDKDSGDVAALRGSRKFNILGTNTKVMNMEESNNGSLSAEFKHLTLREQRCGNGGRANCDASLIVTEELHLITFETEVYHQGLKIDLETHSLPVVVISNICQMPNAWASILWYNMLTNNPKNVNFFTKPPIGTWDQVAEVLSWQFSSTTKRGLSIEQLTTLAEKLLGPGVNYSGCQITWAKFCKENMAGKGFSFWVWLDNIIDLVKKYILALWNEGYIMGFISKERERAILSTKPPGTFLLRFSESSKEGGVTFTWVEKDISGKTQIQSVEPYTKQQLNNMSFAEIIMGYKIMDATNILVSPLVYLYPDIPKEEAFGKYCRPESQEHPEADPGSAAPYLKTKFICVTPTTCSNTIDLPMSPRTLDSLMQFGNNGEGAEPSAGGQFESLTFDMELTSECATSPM

MDA-MB-231 [4] = assay: Antiproliferative activity against human MDA-MB-231 cells harbouring STAT3 assessed as reduction in cell viability at upto 10 uM incubated for 72 hrs by CyQuant assay; type: functional, cell-based
[5] = target: Signal transducer and activator of transcription 3 (Homo sapiens) (UniProt P40763); assay: Inhibition of STAT3 phosphorylation at Y705 residues in human MDA-MB-468 whole cell lysate at 0.5 to 2 uM incubated for 2 hrs by immunoblotting analysis; type: subcellular; conditions: dose 0.5-2 µM
MCF7 [6] = assay: Antiproliferative activity against human MCF7 cells assessed as reduction in cell viability incubated for 72 hrs by CyQuant assay; type: functional, cell-based; conditions: MCF7, 72 h
MDA-MB-468 [7] = assay: Antiproliferative activity against human MDA-MB-468 cells harbouring STAT3 assessed as reduction in cell viability at upto 10 uM incubated for 72 hrs by CyQuant assay; type: functional, cell-based; conditions: dose microM <=10, time 72.0 hrs
MDA-MB-231 [8] = assay: Anticlonogenic activity against human MDA-MB-231 cells assessed as inhibition of colony formation upto 1 uM incubated for 4 hrs by crystal violet staining based assay; type: functional, cell-based; conditions: dose microM <=1, time 4.0 hrs
Procedure, shortened: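 MDA-MB-231 cells seeded as single-cell cultures (250 cells per well), treated once the next day with compound at 0–1 μM and grown until large colonies were visible. Colonies stained with crystal violet for 4 h and photographed. Three independent determinations.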

[9] = target: T1, Signal transducer and activator of transcription 1 (Mus musculus) (UniProt P42225); assay: Inhibition of oligonucleotide [32P]-labelled 5'-AGCITCATTTCCCGTAAATCCCTA probe binding to STAT1 homodimer in mouse NIH3T3 nuclear extract at 10 uM preincubated for 30 mins followed by hSIE probe addition by EMSA analysis
T1 sequence (whole entry): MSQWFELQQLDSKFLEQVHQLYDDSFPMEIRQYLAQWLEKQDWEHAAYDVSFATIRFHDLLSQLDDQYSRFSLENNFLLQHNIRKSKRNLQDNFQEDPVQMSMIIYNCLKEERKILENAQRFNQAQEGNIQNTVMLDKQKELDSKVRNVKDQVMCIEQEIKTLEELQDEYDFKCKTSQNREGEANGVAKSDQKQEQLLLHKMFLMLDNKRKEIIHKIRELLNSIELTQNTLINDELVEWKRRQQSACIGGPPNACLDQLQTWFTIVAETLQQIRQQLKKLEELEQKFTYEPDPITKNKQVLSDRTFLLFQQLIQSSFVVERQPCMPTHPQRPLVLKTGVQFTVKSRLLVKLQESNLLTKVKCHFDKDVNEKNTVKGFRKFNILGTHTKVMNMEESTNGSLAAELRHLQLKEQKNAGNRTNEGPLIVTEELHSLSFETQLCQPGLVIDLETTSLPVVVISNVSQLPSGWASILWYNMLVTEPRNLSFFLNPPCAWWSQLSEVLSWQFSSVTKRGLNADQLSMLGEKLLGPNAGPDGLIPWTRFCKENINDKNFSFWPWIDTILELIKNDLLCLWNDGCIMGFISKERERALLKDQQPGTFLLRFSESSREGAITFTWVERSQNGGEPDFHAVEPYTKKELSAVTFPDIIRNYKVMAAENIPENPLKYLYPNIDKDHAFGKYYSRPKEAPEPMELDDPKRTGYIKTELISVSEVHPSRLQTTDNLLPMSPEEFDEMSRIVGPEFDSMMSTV

[10] = target: Signal transducer and activator of transcription 3 (Homo sapiens) (UniProt P40763); assay: Inhibition of oligonucleotide [32P]-labelled 5'-AGCITCATTTCCCGTAAATCCCTA hSIE probe binding to STAT3 in human MDA-MB-468 cell nuclear extract at 5 uM by EMSA analysis; conditions: time upper […], TDE = time-dependent effect
MCF-10A = assay: Cytotoxicity against human MCF-10A cells assessed as reduction in cell viability incubated for 72 hrs by CyQuant assay; type: cell-based
MCF7 [11] = assay: Antiproliferative activity against human MCF7 cells assessed as reduction in cell viability at 2 uM incubated for 24 hrs by Trypan blue exclusion dye based phase contrast microscopic analysis; type: functional
Procedure, shortened: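 Cells in 6-well culture, untreated or treated once with 2 μM compound. Harvested every 24 h (up to 96 h) and counted as viable cells by trypan blue exclusion under phase-contrast microscopy. Counts plotted against duration of treatment.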

MDA-MB-468 [12] = assay: Antiproliferative activity against human MDA-MB-468 cells harbouring STAT3 assessed as reduction in cell viability incubated for 72 hrs by CyQuant assay; type: functional, cell-based; conditions: MDA-MB-468, 72 h
NIH3T3 = assay: Inhibition of oligonucleotide [32P]-labelled 5'-AGATTTCTAGGAATTCAA probe binding to STAT5 homodimer in mouse NIH3T3 nuclear extract at 10 uM preincubated for 30 mins followed by MGFe probe addition by EMSA analysis
[13] = target: Signal transducer and activator of transcription 3 (Mus musculus, UniProt P42227); assay: Inhibition of oligonucleotide [32P]-labelled 5'-AGCITCATTTCCCGTAAATCCCTA probe binding to STAT3 SH2 domain (unknown origin) preincubated for 30 mins followed by hSIE probe addition by EMSA analysis
Sequence of Signal transducer and activator of transcription 3 (P42227 whole entry, the tested form may be a part): as the sequence (P40763 whole entry) above, with E760D counted along it

SMILES: CC(=O)c1cc2c(o1)C(=O)c1ccccc1C2=O [NAPABUCASIN]
- inhibition [3]: Active
- EC50 (MDA-MB-231 [4]; MDA-MB-231, 72 h): 1.8 µM
- inhibition [5]: Active
- EC50 (MCF7 [6]): 1.49 µM

SMILES: CNC(=O)c1ccc(N(Cc2ccc(C3CCCCC3)cn2)C(=O)[C@H]2CCN2S(=O)(=O)c2c(F)c(F)c(F)c(F)c2F)cc1O
- EC50 (MDA-MB-231 [1]): 1.8 µM
- inhibition (MDA-MB-231 [8]): inactive
- inhibition [9]: Active
- inhibition [10]: Tde
- EC50 (MCF-10A): 4.6 µM
- Activity (MCF7 [11]): inactive
- EC50 (MCF7 [6]): 3.8 µM
- EC50 (MDA-MB-468 [12]): 1.8 µM
- inhibition (NIH3T3): Active

SMILES: NC(=O)c1ccc(N(Cc2ccc(C3CCCCC3)cn2)C(=O)[C@H]2CCN2S(=O)(=O)c2c(F)c(F)c(F)c(F)c2F)c(F)c1
- IC50 [13]: > 2 µM

The next lines start with results.

- EC50 (MDA-MB-231 [1]): > 10 µM
- IC50 [2]: 17.5 µM
SMILES: O=C(O)c1ccc(N(Cc2ccc(C3CCCCC3)cc2)C(=O)[C@H]2CCN2S(=O)(=O)c2c(F)c(F)c(F)c(F)c2F)c(F)c1

- IC50 [2]: 9.3 µM
SMILES: O=C(O)c1ccc(N(Cc2ccc(C3CCCCC3)cc2)C(=O)[C@H]2CCN2S(=O)(=O)c2c(F)c(F)c(F)c(F)c2F)cc1O
- Activity (MDA-MB-468 [7]): inactive
- Activity (MDA-MB-231 [4]; dose microM <=10, time 72.0 hrs): inactive
